Seven molecules from ChEMBL document CHEMBL1131235, “(R)-(+)-2-[[[3-(Morpholinomethyl)-2H-chromen-8-yl]oxy]methyl] morpholine methanesulfonate: a new selective rat 5-hydroxytryptamine1B receptor antagonist” (J Med Chem, 1998) can be followed below.

The target of test [1] is 5-hydroxytryptamine receptor 1B (Rattus norvegicus, UniProt P28564). Briefly: Binding affinity against 5-hydroxytryptamine 1B receptor in membranes of Rat cerebral cortex. It is filed as tissue-based. Summed up: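 Rat cerebral cortical membranes labelled with [125I]iodocyanopindolol in the presence of 60 μM isoproterenol to block β-adrenoceptor binding. Nonspecific binding was defined with 10 μM 5-HT.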
5-hydroxytryptamine receptor 1B, sequence (P28564 whole entry): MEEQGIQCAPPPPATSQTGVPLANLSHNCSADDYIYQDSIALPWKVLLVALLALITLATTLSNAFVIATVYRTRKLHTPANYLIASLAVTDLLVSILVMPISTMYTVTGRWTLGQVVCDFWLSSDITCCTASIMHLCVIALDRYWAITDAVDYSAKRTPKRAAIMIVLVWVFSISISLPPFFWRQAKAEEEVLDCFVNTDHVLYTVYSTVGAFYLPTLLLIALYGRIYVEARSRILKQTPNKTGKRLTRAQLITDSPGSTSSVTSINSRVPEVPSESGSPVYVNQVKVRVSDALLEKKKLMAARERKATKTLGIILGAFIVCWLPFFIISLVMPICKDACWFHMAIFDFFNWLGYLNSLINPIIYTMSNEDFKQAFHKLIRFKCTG

Test [2] relates to Rattus norvegicus. Briefly: Effect on the wet dog shake response(WDS) in rats after 8 determinations at a dose of 1 mg/kg, sc pretreated with saline. As to conditions: route subcutaneous.
The test system of test [3] is Rattus norvegicus. Briefly: Effect on the wet dog shake response(WDS) in rats after 8 determinations at a dose of 1 mg/kg, sc pretreated with 200 mg/kg ip of pCPA.

As usually defined, the Ki is the dissociation constant of the complex between target and ligand, obtained from inhibition or displacement. The low end stands for higher affinity, the high end for lower affinity. With `CN1CCOC(COc2cccc3c2OCC(C#N)=C3)C1` (racemic), the Ki in test [1] amounted to 3600 nM.
Still for that read-out and setting: for `N#CC1=Cc2cccc(OCC3CCCNC3)c2OC1` (racemic) the value was 1400 nM; for `C1=C(CN2CCOCC2)COc2c1cccc2OCC1CNCCO1` (racemic), 60 nM.
For `c1ccc2nc(N3CCNCC3)ccc2c1` [QUIPAZINE], the “No. of WDS/60 min” value in test [2] is 36; in test [3] it was 30.
In the case of `N#CC1=Cc2cccc(OCC3CNCCO3)c2OC1` (racemic), in test [1], the inhibition constant Ki came to 250 nM.
On the same count and under the same terms, for `N#CC1=Cc2cccc(OCC3CNCCO3)c2CC1` (racemic) the value was 445 nM; for `O=C(C1=Cc2cccc(OCC3CNCCO3)c2OC1)N1CCOCC1` (stereo not drawn), 240 nM.
